Measurements of several laboratories.
Compare with care: the assays were run in different laboratories.
Target: MAP kinase-interacting serine/threonine-protein kinase 2 (MKNK2, Homo sapiens, UniProt Q9HBH9)

CN(c1nccc(-c2cnn3ncccc23)n1)C1CC1 — remaining binding (binding; 1 µM): 77%
O=C(c1ccc(Nc2ncc(Cl)c(-c3cc4ccccc4s3)n2)cc1)N1CCC(N2CCCC2)CC1 — remaining binding (binding; competition with immobilised ligand; 1 µM): 6.9%
N[C@@H]1CCN(c2nccc(-c3cnn4ncccc34)n2)C1 — remaining binding (binding; 1 µM): 14%
C[C@@H]1CN(c2ccc3ncc(-c4ccc5[nH]nc(C6CC6)c5c4)n3n2)C[C@H](C)O1 — remaining binding (binding; competition with immobilised ligand; 50 nM): 75%
COc1ncc2cc3ccccc3nc2c1C#N — remaining binding (cell-free assay; competition with immobilised ligand; 5 µM): 98%
c1cncc(-c2cccc(Nc3nccc(NC4CCCCC4)n3)c2)c1 — remaining binding (binding; competition with immobilised ligand; 10 µM): 33%
CC(C)(C)c1ccc(-c2nc(CBr)nn2-c2cccc(O)c2)cc1 — remaining binding (cell-free assay; competition with immobilised ligand; 10 µM): 62%
Cn1nc(C(F)(F)F)cc1-c1cnc(N2CCc3cc(S(=O)(=O)Nc4c(F)cc(Cl)cc4F)cc(N4CCCC4=O)c32)nc1 — remaining binding (cell-free assay; competition with immobilised ligand; 1 µM): 94%
c1cnn2ncc(-c3ccnc(N4CCC45COC5)n3)c2c1 — remaining binding (binding; 1 µM): 3.3%
CN(C(=O)c1ccccc1)c1cc(N(C)c2ccc3c(c2)CCc2ccc(C(=O)NCCN4CCOCC4)cc2C3=O)ccc1F — remaining binding (cell-free assay; competition with immobilised ligand; 1 µM): 100%
O=C(c1ccc(Nc2nccc(-c3cc4ccccc4s3)n2)cc1)N1CCC(N2CCCC2)CC1 — remaining binding (binding; competition with immobilised ligand; 1 µM): 4.6%
CCCOc1ccc([C@H]2[C@H](C(=O)O)[C@@H](c3ccc4c(c3)OCO4)CN2CC(=O)Nc2c(CC)cccc2CC)cc1 — remaining binding (cell-free assay; competition with immobilised ligand; 1 µM): 74%
O=C(NCCCN1CCOCC1)c1ccc(Nc2nccc(-c3cc4ccccc4s3)n2)cc1 — remaining binding (binding; competition with immobilised ligand; 1 µM): 28%
C[C@@H]1CCN(c2nccc(-c3cnn4ncccc34)n2)C1 — remaining binding (binding; 1 µM): 11%
O=c1nc(-c2ccccn2)sc2ccccc12 — remaining binding (binding; competition with immobilised ligand; 1 µM): 100%
N#Cc1ccccc1CSc1nnc2c(n1)[nH]c1ccccc12 — remaining binding (binding; competition with immobilised ligand; 10 µM): 95%
COCCOc1nc(-c2ccc(Cl)nc2)nc2c1CN(C(=O)c1ncn3ccccc13)CC2 — remaining binding (cell-free assay; competition with immobilised ligand; 0.1 µM): 100%
CN(C)c1nccc(-c2cnc3ncccn23)n1 — remaining binding (binding; 1 µM): 46%
O=C(NCC1CCOCC1)c1n[nH]cc1NC(=O)c1c(F)cccc1F — remaining binding (binding; competition with immobilised ligand; 1 µM): 100%
CNC(=O)Nc1ccc2c(c1)[C@@]1(CC2)OC(=O)N(CC(=O)N(Cc2ccc(F)cc2)[C@@H](C)C(F)(F)F)C1=O — remaining binding (cell-free assay; competition with immobilised ligand; 1 µM): 76%
C=CC(=O)N1CCC(C(=O)NCC(=O)N2CCN(c3nc(-c4cnc(N)nc4C(F)F)nc(N4CCOCC4)n3)CC2)CC1 — remaining binding (binding; competition with immobilised ligand; 1 µM): 100%
CN(CCCC(F)(F)F)c1nccc(-c2cnn3ncccc23)n1 — remaining binding (binding; 1 µM): 35%
CNCc1ccccc1-c1csc([C@H](C)Nc2nc(C)nc3cc(OC)c(OC)cc23)c1 — remaining binding (cell-free assay; competition with immobilised ligand; 1 µM): 71%
COc1ccnn2ncc(-c3ccnc(N(C)C)n3)c12 — remaining binding (binding; 1 µM): 78%
CN(c1ccnc(CNc2nc(Nc3ccc4c(c3)CC(=O)N4)ncc2C(F)(F)F)n1)S(C)(=O)=O — remaining binding (cell-free assay; competition with immobilised ligand; 1 µM): 91%
COc1cnc(Nc2cccc(S(N)(=O)=O)c2)nc1N1CCN(c2ccccc2)C(=O)C1 — remaining binding (binding; competition with immobilised ligand; 1 µM): 59%
